Legend:
SK-BR-3 [1] = assay: Cytotoxicity against human SKBR3 cells assessed as cell viability at 6.25 uM after 72 hrs by MTS assay; format: functional; details: SK-BR-3, 72 h, read-out: Activity
Outline: (§1)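 SKBR3 breast cancer cells were exposed to compound for 72 h. Viability was measured by MTS and reported as % viability at each of five concentrations: 6.25, 12.5, 25, 50 and 100. A viability-versus-concentration plot was also made.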

SK-BR-3 [2] = assay: Cytotoxicity against human SKBR3 cells assessed as cell viability at 12.5 uM after 72 hrs by MTS assay; format: functional; details: SK-BR-3, 72 h, read-out: Activity; outline: as §1
SK-BR-3 [3] = assay: Cytotoxicity against human SKBR3 cells assessed as cell viability at 25 uM after 72 hrs by MTS assay; format: functional; details: SK-BR-3, 72 h, read-out: Activity; outline: as §1
SK-BR-3 [4] = assay: Cytotoxicity against human SKBR3 cells assessed as cell viability at 50 uM after 72 hrs by MTS assay; format: functional; details: SK-BR-3, 72 h, read-out: Activity; outline: as §1
SK-BR-3 [5] = assay: Cytotoxicity against human SKBR3 cells assessed as cell viability at 100 uM after 72 hrs by MTS assay; format: functional; details: SK-BR-3, 72 h, read-out: Activity; outline: as §1
SK-BR-3 [6] = assay: Cytotoxicity against human SKBR3 cells after 72 hrs by MTS assay; format: functional, cell-based; details: SK-BR-3, 72 h; outline: as §1

SMILES	viability at 6.25 µM (SK-BR-3 [1]) [%]	viability at 12.5 µM (SK-BR-3 [2]) [%]	viability at 25 µM (SK-BR-3 [3]) [%]	viability at 50 µM (SK-BR-3 [4]) [%]	viability at 100 µM (SK-BR-3 [5]) [%]	IC50 (SK-BR-3 [6]) [µM]
O=S1(=O)COC[C@@H](COCc2ccccc2)N1	100	100	100	80	16	
O=S1(=O)COC[C@H](COCc2ccccc2)N1	100	94	78	51	22	
O=S1(=O)COC[C@@H](COCc2ccc(-c3ccccc3)cc2)N1	75	75	75	44	46	
O=S1(=O)COC[C@@H](COCc2ccc(-c3ccc(CBr)cc3)cc2)N1	66	34	10	10	10	10
O=S1(=O)COC[C@H](COCc2ccc(-c3ccc(CBr)cc3)cc2)N1	99	81	26	18	20	10
O=S1(=O)COC[C@@H](COCc2ccccc2)N1Cc1ccccc1	89	82	88	83	82	
O=S1(=O)COC[C@H](COCc2ccccc2)N1Cc1ccccc1	81	80	82	87	96	
CCCCCCCC/C=C\CCCCCCCCOC[C@@H]1COCS(=O)(=O)N1Cc1ccccc1	100	100	99	100	100	
CCCCCCCC/C=C\CCCCCCCCOC[C@H]1COCS(=O)(=O)N1Cc1ccccc1	71	81	81	82	96	
O=S1(=O)COC[C@@H](COCc2ccc(F)cc2)N1Cc1ccccc1	93	86	88	99	96	
COc1cccc(COC[C@@H]2COCS(=O)(=O)N2Cc2ccccc2)c1	100	100	100	96	89	
O=C(OC[C@@H]1COCS(=O)(=O)N1Cc1ccccc1)c1ccccc1	81	98	88	89	100	
CN1[C@H](COCc2ccccc2)COCS1(=O)=O	85	81	88	83	82	
CCCCCCCC/C=C\CCCCCCCCOC[C@@H]1COCS(=O)(=O)N1C	72	71	65	65	65	
CN1[C@H](COCc2ccc(-c3ccccc3)cc2)COCS1(=O)=O	89	66	60	61	52	
CN1[C@H](COCc2ccc3ccccc3c2)COCS1(=O)=O	81	82	73	74	74	

— ChEMBL document CHEMBL1221316, “Synthesis of new oxathiazinane dioxides and their in vitro cancer cell growth inhibitory activity” (Bioorg Med Chem Lett, 2010)
